Experimental data published in ChEMBL document CHEMBL3232719 (J Med Chem, 2014).
The source made the active and inactive calls. The calls are words filed in the database; no cut-off is given here.

Assays:
26S proteasome [1] = experiment: Inhibition of caspase-like activity of human 20S proteasome using Ac-nLPnLD-AMC as substrate; type: protein-complex assay
HCT-116 [2] = experiment: Inhibition of human HCT116 cell growth; type: functional, cell-based
26S proteasome [3] = experiment: Inhibition of chymotrypsin-like activity of human 20S proteasome using Suc-LLVY-AMC as substrate; type: protein-complex assay
26S proteasome [4] = experiment: Inhibition of trypsin-like activity of human 20S proteasome using Ac-RLR-AMC as substrate; type: protein-complex assay
Cathepsin G = molecular target: T1, Cathepsin G (Homo sapiens, UniProt P08311); experiment: Inhibition of recombinant cathepsin G (unknown origin) using Suc-Ala-Ala-Pro-Phe-AMC as substrate by spectrofluorometer analysis
T1 sequence (P08311 whole entry): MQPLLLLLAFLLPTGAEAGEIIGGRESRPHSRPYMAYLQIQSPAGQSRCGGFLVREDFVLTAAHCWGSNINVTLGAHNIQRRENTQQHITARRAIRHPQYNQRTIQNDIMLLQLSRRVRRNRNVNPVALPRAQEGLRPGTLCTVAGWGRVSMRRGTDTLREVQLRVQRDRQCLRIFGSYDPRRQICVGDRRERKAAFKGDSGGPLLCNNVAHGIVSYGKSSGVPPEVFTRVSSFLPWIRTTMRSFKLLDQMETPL

HCT-116 [5] = experiment: Cell cycle arrest in human HCT116 cells assessed as accumulation at G2/M phase at 100 nM after 24 hrs by propidium iodide staining based flow cytometry (reference value: 19.1%); type: functional
[6] = molecular target: T2, Proteasome Macropain subunit MB1 (Homo sapiens, UniProt P28074); experiment: Inhibition of beta5 subunit of constitutive proteasome (unknown origin) by active-site ELISA
T2 sequence (P28074 whole entry): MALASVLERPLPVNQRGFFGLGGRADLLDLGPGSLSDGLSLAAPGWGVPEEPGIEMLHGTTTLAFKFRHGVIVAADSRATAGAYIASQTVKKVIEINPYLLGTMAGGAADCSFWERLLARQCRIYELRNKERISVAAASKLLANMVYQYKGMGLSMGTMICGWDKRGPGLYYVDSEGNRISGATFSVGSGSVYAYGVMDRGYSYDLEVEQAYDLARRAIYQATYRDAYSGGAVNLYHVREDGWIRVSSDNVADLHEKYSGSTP

[7] = molecular target: T3, Lysosomal protective protein (Homo sapiens, UniProt P10619); experiment: Inhibition of recombinant cathepsin A (unknown origin) using Mca-Arg-Pro-Pro-Gly-Phe-Ser-Ala-Phe-Lys(Dnp)-OH as substrate incubated with enzyme for 5 mins prior to substrate challenge for 2 hrs by spectrofluorometer analysis
T3 sequence (P10619 whole entry): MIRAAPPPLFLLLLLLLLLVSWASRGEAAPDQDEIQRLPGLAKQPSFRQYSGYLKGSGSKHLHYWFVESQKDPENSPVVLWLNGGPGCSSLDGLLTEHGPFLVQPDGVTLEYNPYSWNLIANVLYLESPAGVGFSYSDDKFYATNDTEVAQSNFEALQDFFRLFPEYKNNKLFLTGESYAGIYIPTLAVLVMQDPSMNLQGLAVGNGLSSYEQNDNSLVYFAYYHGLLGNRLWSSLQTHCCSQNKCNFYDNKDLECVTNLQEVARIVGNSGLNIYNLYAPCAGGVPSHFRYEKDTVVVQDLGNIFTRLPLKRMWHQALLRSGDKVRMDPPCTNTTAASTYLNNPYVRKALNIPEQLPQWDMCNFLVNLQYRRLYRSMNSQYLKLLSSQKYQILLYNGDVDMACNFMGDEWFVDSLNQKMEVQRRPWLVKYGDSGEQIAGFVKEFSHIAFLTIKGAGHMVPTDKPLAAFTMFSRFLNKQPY

Cathepsin B = Cathepsin B (Homo sapiens, UniProt P07858); experiment: Inhibition of recombinant cathepsin B (unknown origin) using Z-Leu-Arg-AMC as substrate by spectrofluorometer analysis
HCT-116 [8] = experiment: Induction of apoptosis in human HCT116 cells assessed as increase in PARP cleavage by immunoblot analysis; type: functional, cell-based
In short: (§1)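 HCT116 cells were treated with compound or DMSO vehicle. Lysates were immunoblotted for p53 accumulation and for cleaved PARP as the apoptosis marker.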

HCT-116 [9] = experiment: Cell cycle arrest in human HCT116 cells assessed as accumulation at G1 phase at 100 nM after 24 hrs by propidium iodide staining based flow cytometry (reference value: 35.6%); type: functional
HCT-116 [10] = experiment: Cell cycle arrest in human HCT116 cells assessed as accumulation at S phase at 100 nM after 24 hrs by propidium iodide staining based flow cytometry (reference value: 45.3%); type: functional
HCT-116 [11] = experiment: Induction of apoptosis in human HCT116 cells assessed as increase in p53 expression by immunoblot analysis; type: functional, cell-based; in short: as §1
[12] = molecular target: T4, Proteasome subunit beta type-8 (Homo sapiens, UniProt P28062); experiment: Inhibition of beta5i subunit of immunoproteasome (unknown origin) by active-site ELISA
T4 sequence (P28062 whole entry): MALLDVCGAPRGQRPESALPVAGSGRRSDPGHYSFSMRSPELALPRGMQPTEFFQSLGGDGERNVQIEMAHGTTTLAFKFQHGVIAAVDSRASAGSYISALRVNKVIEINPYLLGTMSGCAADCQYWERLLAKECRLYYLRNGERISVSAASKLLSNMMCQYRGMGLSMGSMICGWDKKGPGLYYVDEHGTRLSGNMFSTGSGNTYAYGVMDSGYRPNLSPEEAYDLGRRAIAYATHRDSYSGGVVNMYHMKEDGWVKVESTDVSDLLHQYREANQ

[13] = Inhibition of caspase-like activity of proteasome (unknown origin); parameters: species or system Homo sapiens
[14] = molecular target: T5, Proteasome Macropain subunit MB1 (Homo sapiens) (UniProt P28074); experiment: Binding affinity to beta5 subunit of 20S proteasome (unknown origin) assessed as dissociation half-life
T5 sequence (whole entry): T2 sequence (P28074 whole entry)
In short: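 Human 20S proteasome was preincubated with inhibitor. Chymotrypsin-like activity was then measured before and after removal of free inhibitor by dialysis (wash-out), with reference reversible and irreversible inhibitors run alongside.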

IC50 (26S proteasome [1]) [nM]	IC50 (HCT-116 [2]) [nM]	IC50 (26S proteasome [3]) [nM]	IC50 (26S proteasome [4]) [nM]	SMILES	other results
1000	260	7.5	> 10000	CC(C)C[C@H](NC(=O)[C@H](CC(=O)NCCC(COCc1ccccc1)COCc1ccccc1)NC(=O)c1cccc(-c2ccccc2)n1)B1O[C@@H]2C[C@@H]3C[C@@H](C3(C)C)[C@]2(C)O1	–
46	67.2	4.1	3000	CC(=O)N[C@@H](CCC(=O)NCCCC(COCc1ccccc1)COCc1ccccc1)C(=O)N[C@@H](CC(C)C)B1O[C@@H]2C[C@@H]3C[C@@H](C3(C)C)[C@]2(C)O1	–
–	1820	5.7	–	CC[C@H](C)[C@@H]1C(=O)O[C@H]1C(=O)N[C@H]1C[C@@H]1C[C@@H](CCc1ccccc1)NC(=O)[C@H](C)NC(=O)OCc1ccccc1	–
170	130	4.8	2170	CC(=O)N[C@@H](CC(=O)NCCCCOCc1ccccc1)C(=O)N[C@@H](CC(C)C)B1O[C@@H]2C[C@@H]3C[C@@H](C3(C)C)[C@]2(C)O1	IC50 (Cathepsin G): > 30000 nM; Activity (HCT-116 [5]): 50.5%; IC50 [6]: 280 nM; IC50 [7]: > 30000 nM; IC50 (Cathepsin B): > 30000 nM; Activity (HCT-116 [8]): Active; Activity (HCT-116 [9]): 22.9%; Activity (HCT-116 [10]): 26.6%; Activity (HCT-116 [11]): Active; IC50 [12]: 59 nM
75	63.6	5.1	2400	CC(=O)N[C@@H](CCC(=O)NCC(COCc1ccccc1)COCc1ccccc1)C(=O)N[C@@H](CC(C)C)B1O[C@@H]2C[C@@H]3C[C@@H](C3(C)C)[C@]2(C)O1	–
–	–	–	–	CC(C)C[C@H](NC(=O)[C@@H](NC(=O)c1cccc(-c2ccccc2)n1)[C@@H](C)O)B(O)O [DELANZOMIB]	IC50 [13]: 70 nM
–	–	–	–	CC(C)C[C@H](NC(=O)[C@H](CCc1ccccc1)NC(=O)CN1CCOCC1)C(=O)N[C@@H](Cc1ccccc1)C(=O)N[C@@H](CC(C)C)C(=O)[C@@]1(C)CO1 [CARFILZOMIB]	IC50 (Cathepsin G): > 30000 nM; IC50 [7]: > 30000 nM; IC50 (Cathepsin B): 11000 nM
–	> 10000	29	–	CC[C@H](C)[C@@H]1C(=O)O[C@H]1C(=O)NCCC(COCc1ccccc1)COCc1ccccc1	–
140	45.4	3.9	1100	CC(=O)N[C@@H](CC(=O)NCC(COCc1ccccc1)COCc1ccccc1)C(=O)N[C@@H](CC(C)C)B1O[C@@H]2C[C@@H]3C[C@@H](C3(C)C)[C@]2(C)O1	–
130	60	7.8	2700	CC(C)C[C@H](NC(=O)[C@H](CC(=O)NCCC(COCc1ccccc1)COCc1ccccc1)NC(=O)c1ccccc1)B1O[C@@H]2C[C@@H]3C[C@@H](C3(C)C)[C@]2(C)O1	–
–	79.6	7.7	–	CC(=O)N[C@@H](CC(=O)NCC(COCc1ccccc1)COCc1ccccc1)C(=O)N[C@@H](CC(C)C)B(O)O	–
76	110	5.7	2500	CC(=O)N[C@@H](CCC(=O)NCCC(COCc1ccccc1)COCc1ccccc1)C(=O)N[C@@H](CC(C)C)B1O[C@@H]2C[C@@H]3C[C@@H](C3(C)C)[C@]2(C)O1	–
120	43	4.1	2700	CC(=O)N[C@@H](CC(=O)NCCCC(COCc1ccccc1)COCc1ccccc1)C(=O)N[C@@H](CC(C)C)B1O[C@@H]2C[C@@H]3C[C@@H](C3(C)C)[C@]2(C)O1	–
–	–	–	–	CC(=O)N[C@@H](CSC(=O)[C@]1([C@@H](O)C(C)C)NC(=O)[C@H](C)[C@@H]1O)C(=O)O [LACTACYSTIN]	IC50 [12]: > 3000 nM
210	45	7.1	3300	CC(C)C[C@H](NC(=O)[C@H](CC(=O)NCCC(COCc1ccccc1)COCc1ccccc1)NC(=O)c1cnccn1)B1O[C@@H]2C[C@@H]3C[C@@H](C3(C)C)[C@]2(C)O1	–
500	2500	54	> 10000	CNC(=O)C[C@H](NC(C)=O)C(=O)N[C@@H](CC(C)C)B1O[C@@H]2C[C@@H]3C[C@@H](C3(C)C)[C@]2(C)O1	–
–	5	–	–	CC(C)C[C@H](NC(=O)[C@H](Cc1ccccc1)NC(=O)c1cnccn1)B(O)O [BORTEZOMIB]	IC50 (Cathepsin G): 3100 nM; Activity (HCT-116 [5]): 76%; IC50 [7]: 9200 nM; IC50 (Cathepsin B): > 30000 nM; Activity (HCT-116 [9]): 3%; Activity (HCT-116 [10]): 21%
–	–	–	–	CC(C)C[C@H](NC(=O)CNC(=O)c1cc(Cl)ccc1Cl)B1OC(=O)CC(CC(=O)O)(C(=O)O)O1 (stereo partly drawn)	T1/2 [14]: 18 min
150	31.8	2.7	2700	CC(=O)N[C@@H](CC(=O)NCCC(COCc1ccccc1)COCc1ccccc1)C(=O)N[C@@H](CC(C)C)B1O[C@@H]2C[C@@H]3C[C@@H](C3(C)C)[C@]2(C)O1	IC50 (Cathepsin G): > 30000 nM; Activity (HCT-116 [5]): 71.7%; IC50 [6]: 140 nM; IC50 [7]: > 30000 nM; IC50 (Cathepsin B): > 30000 nM; Activity (HCT-116 [8]): Active; Activity (HCT-116 [9]): 3.2%; Activity (HCT-116 [10]): 25.1%; Activity (HCT-116 [11]): Active; IC50 [12]: 31 nM
250	140	5.9	> 10000	CC(C)C[C@H](NC(=O)[C@H](CC(=O)NCCC(COCc1ccccc1)COCc1ccccc1)NC(=O)c1cc(Cl)ccc1Cl)B1O[C@@H]2C[C@@H]3C[C@@H](C3(C)C)[C@]2(C)O1	–

SMILES	IC50 (26S proteasome [1]) [nM]	IC50 (HCT-116 [2]) [nM]	IC50 (26S proteasome [3]) [nM]	IC50 (26S proteasome [4]) [nM]	other results
CC[C@H](C)[C@@H]1C(=O)O[C@H]1C(=O)N[C@H]1C[C@H]1C[C@H](NC(=O)[C@H](C)N)C(=O)O [BELACTOSIN A]	–	–	1400	–	–
